Laboratory results published in ChEMBL document CHEMBL5724801, “EUbOPEN Chemogenomics Library - Multiplex” (2024).
Several values for one entry are separate records, joined by “and”; a condition that tells them apart may be missing. Equal entries are not always repeated.

System: Fibroblast
Assay: Multiplex assay against human fibroblast
Assay type: toxicity, cell-based
How it was run: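 Live cells were stained at seeding with Hoechst33342, BioTracker Green Microtubule Cytoskeleton Dye, MitoTracker Red and Annexin V Alexa Fluor 680, then imaged on a CQ1 microscope at 37°C and 5% CO2 after compound addition. CellPathfinder machine-learning gating split cells into Hoechst high-intensity objects or normal cells. Normal cells were split into healthy, pyknosed or fragmented nuclei, and pyknosed cells into mitotic or apoptotic. Tubulin, mitochondrial-mass and membrane-permeability phenotypes are per cents of healthy-nucleus cells.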

[1] = 12 h, 1 µM, compound concentration 1 uM
[2] = 12 h, 10 µM, compound concentration 10 uM
[3] = 24 h, 1 µM, compound concentration 1 uM
[4] = 24 h, 10 µM, compound concentration 10 uM
[5] = 48 h, 1 µM, compound concentration 1 uM
[6] = 48 h, 10 µM, compound concentration 10 uM

With `O=C(Nc1ccccc1Cl)c1cnc2ccc(C3CCNCC3)cn12.O=C(O)C(=O)O` the “Population Fragmented Nuclei (%)” value [1] was 12.96% and 7.79%, the “Population Healthy Nuclei (%)” value [1] was 60.19% and 75.41% and the “Population Hoechst High Intensity Objects (%)” value [1] was 0%. The “Population Membrane Permeable-Phenotype (%)” value [1] was 1.54% and 2.72%, the “Population Mitochondria Different-Phenotype (%)” value [1] was 7.69% and 10.87% and the “Population Mitotic Cells (%)” value [1] was 93.1% and 73.17%. For the same molecule, the “Population Normal (%)” value [1] was 100%, the “Population Pyknosed Nuclei (%)” value [1] was 26.85% and 16.8% and the “Population Tubulin-Different-Phenotype (%)” value [1] was 17.69% and 23.91%. The “Total Cell Count” value [1] was 216 and 244, the “Population Apoptotic (%)” value [2] was 16.33% and 20.48% and the “Population Healthy Nuclei (%)” value [2] was 62.09% and 63.64%. For the same molecule, the “Population Hoechst High Intensity Objects (%)” value [2] was 0% and 0.43%, the “Population Membrane Permeable-Phenotype (%)” value [2] was 4.42% and 7.48% and the “Population Mitochondria Different-Phenotype (%)” value [2] was 17.7% and 21.09%. For the same molecule, the “Population Mitotic Cells (%)” value [2] was 83.67% and 79.52%, the “Population Normal (%)” value [2] was 100% and 99.57% and the “Population Pyknosed Nuclei (%)” value [2] was 26.92% and 35.93%. For the same molecule, the “Population Tubulin-Different-Phenotype (%)” value [2] was 40.71% and 57.82%, the “Total Cell Count” value [2] was 182 and 232 and the “Population Apoptotic (%)” value [3] was 14.29% and 25.71%. The “Population Fragmented Nuclei (%)” value [3] was 11.52% and 3.52%, the “Population Healthy Nuclei (%)” value [3] was 72.35% and 81.06% and the “Population Hoechst High Intensity Objects (%)” value [3] was 0%. For the same molecule, the “Population Membrane Permeable-Phenotype (%)” value [3] was 4.46% and 3.8%, the “Population Mitochondria Different-Phenotype (%)” value [3] was 8.92% and 15.22% and the “Population Mitotic Cells (%)” value [3] was 85.71% and 74.29%. The “Population Normal (%)” value [3] was 100%, the “Population Pyknosed Nuclei (%)” value [3] was 16.13% and 15.42% and the “Population Tubulin-Different-Phenotype (%)” value [3] was 19.75% and 25.54%. For the same molecule, the “Total Cell Count” value [3] was 217 and 227, the “Population Apoptotic (%)” value [4] was 35.29% and 37.66% and the “Population Healthy Nuclei (%)” value [4] was 67.43% and 62.44%. The “Population Hoechst High Intensity Objects (%)” value [4] was 0%, the “Population Membrane Permeable-Phenotype (%)” value [4] was 6.78% and 10.53% and the “Population Mitochondria Different-Phenotype (%)” value [4] was 28.81% and 18.05%. The “Population Mitotic Cells (%)” value [4] was 64.71% and 62.34%, the “Population Normal (%)” value [4] was 100% and the “Population Pyknosed Nuclei (%)” value [4] was 19.43% and 36.15%. For the same molecule, the “Population Tubulin-Different-Phenotype (%)” value [4] was 49.15% and 60.9%, the “Total Cell Count” value [4] was 175 and 213 and the “Population Fragmented Nuclei (%)” value [5] was 11.26% and 5.24%. The “Population Healthy Nuclei (%)” value [5] was 79.73% and 81.22%, the “Population Hoechst High Intensity Objects (%)” value [5] was 0% and the “Population Membrane Permeable-Phenotype (%)” value [5] was 2.26% and 5.91%. The “Population Mitochondria Different-Phenotype (%)” value [5] was 7.91% and 2.15%, the “Population Mitotic Cells (%)” value [5] was 90% and 64.52% and the “Population Normal (%)” value [5] was 100%. The “Population Pyknosed Nuclei (%)” value [5] was 9.01% and 13.54%, the “Population Tubulin-Different-Phenotype (%)” value [5] was 12.43% and 28.49% and the “Total Cell Count” value [5] was 222 and 229. For the same molecule, the “Population Apoptotic (%)” value [6] was 33.33% and 60.38%, the “Population Fragmented Nuclei (%)” value [6] was 10.9% and 1.94% and the “Population Healthy Nuclei (%)” value [6] was 75.64% and 63.87%. The “Population Hoechst High Intensity Objects (%)” value [6] was 0% and 0.64%, the “Population Mitochondria Different-Phenotype (%)” value [6] was 13.56% and 16.16% and the “Population Mitotic Cells (%)” value [6] was 66.67% and 39.62%. For the same molecule, the “Population Normal (%)” value [6] was 100% and 99.36%, the “Population Pyknosed Nuclei (%)” value [6] was 13.46% and 34.19% and the “Population Tubulin-Different-Phenotype (%)” value [6] was 50.85% and 74.75%. For the same molecule, the “Total Cell Count” value [6] was 156.
